Experimental data as given in ChEMBL document CHEMBL4270526, “A novel NAE/UAE dual inhibitor LP0040 blocks neddylation and ubiquitination leading to growth inhibition and apoptosis of cancer cells” (Eur J Med Chem, 2018).
pIC50: −log10 of the molar value. Calls of active or inactive are those of the source. The rule behind the calls is not given here.

Experiments:
SK-OV-3 = experiment: Antiproliferative activity against human SKOV3 cells after 48 hrs by CCK8 assay; type: functional, cell-based; conditions: SK-OV-3, 48 h
Summary of the method: (§1)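 Cells seeded at 6 × 10^3 cells/well and left 12 h at 37 °C, 5% CO2. Medium then replaced with serial compound dilutions, bortezomib as positive control. After 48 h, CCK-8 added for 4 h and absorbance read at 450 nm. Three repeats; IC50 from normalized nonlinear regression of inhibition curves.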

HCT-116 = experiment: Antiproliferative activity against human HCT116 cells after 48 hrs by CCK8 assay; type: functional, cell-based; conditions: HCT-116, 48 h; summary of the method: as §1
A549 = experiment: Antiproliferative activity against human A549 cells after 48 hrs by CCK8 assay; type: functional, cell-based; conditions: A549, 48 h; summary of the method: as §1
AGS = experiment: Antiproliferative activity against human AGS cells after 48 hrs by CCK8 assay; type: functional, cell-based; summary of the method: as §1
K562 = experiment: Antiproliferative activity against human K562 cells after 48 hrs by CCK8 assay; type: functional, cell-based; conditions: K562, 48 h; summary of the method: as §1
[1] = Hemolytic activity against rabbit erythrocytes assessed as hemolysis at 100 uM measured after 1 hr; type: ADME, cell-based, Oryctolagus cuniculus, Erythrocyte; conditions: read-out: Activity
Summary of the method: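 Rabbit erythrocytes pelleted at 3000 rpm for 10 min, washed twice and resuspended in PBS. Mixed 1:1 with 200 μM compound solution in PBS, 1 h at 37 °C. PBS served as 0% and 1% Triton X-100 as 100% hemolysis. After centrifugation, supernatant hemoglobin read at 540 nm; % hemolysis calculated relative to the Triton and PBS controls.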

BXPC-3 = experiment: Antiproliferative activity against human BxPC3 cells after 48 hrs by CCK8 assay; type: functional, cell-based; conditions: BXPC-3, 48 h; summary of the method: as §1
[2] = Antiproliferative activity against human LO2 cells after 48 hrs by CCK8 assay; type: cell-based, L02; conditions: read-out: LC50
[3] = Antiproliferative activity against HEK293T cells after 48 hrs by CCK8 assay; type: cell-based, HEK-293T; conditions: human, read-out: LC50
[4] = Antiproliferative activity against HUVEC after 48 hrs by CCK8 assay; type: cell-based; conditions: human, read-out: LC50
[5] = target: T1, NEDD8 activating enzyme (Homo sapiens) (UniProt Q8TBC4+Q13564); experiment: Inhibition of NAE in human AGS cells assessed as reduction in Cullins-NEDD8 conjugation level at 10 to 90 uM after 24 hrs by Western blot analysis; type: cell-based
[6] = target: T1, NEDD8 activating enzyme (Homo sapiens); experiment: Inhibition of NAE-mediated CRL neddylation in human AGS cells assessed as increase in p27 level after 24 hrs by Western blot analysis; type: cell-based
Summary of the method: (§2)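 AGS cells given 2, 4, 6, 8 or 10 μM compound or 0.1% DMSO for 24 h, washed in ice-cold PBS and lysed in RIPA on ice. Equal protein loads run by SDS-PAGE: non-reducing for NEDD8/SUMO/Ub conjugates, reducing for p27, NRF2, CDT1 and cleaved caspase-3. Blotted to PVDF with primary antibody overnight at 4 °C and HRP secondary, ECL detection, densitometry. Three repeats.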

[7] = target: T1, NEDD8 activating enzyme (Homo sapiens); experiment: Inhibition of NAE-mediated CRL neddylation in human AGS cells assessed as increase in NRF2 level after 24 hrs by Western blot analysis; type: cell-based; summary of the method: as §2
[8] = target: T1, NEDD8 activating enzyme (Homo sapiens); experiment: Inhibition of NAE-mediated CRL neddylation in human AGS cells assessed as increase in CDT1 level after 24 hrs by Western blot analysis; type: cell-based; summary of the method: as §2
[9] = target: T1, NEDD8 activating enzyme (Homo sapiens); experiment: Inhibition of NAE in human AGS cells assessed as reduction in Uba3-NEDD8 conjugation level at 10 to 90 uM after 24 hrs by Western blot analysis; type: cell-based
[10] = target: T1, NEDD8 activating enzyme (Homo sapiens); experiment: Inhibition of NAE in human AGS cells assessed as reduction in Ubc12-NEDD8 conjugation level at 10 to 90 uM after 24 hrs by Western blot analysis; type: cell-based

Row | Compound | pIC50 (SK-OV-3) | pIC50 (HCT-116) | pIC50 (A549) | pIC50 (AGS) | pIC50 (K562) | pIC50 (BXPC-3) | inhibition [5] | inhibition [6] | inhibition [7] | inhibition [8] | inhibition [9] | inhibition [10] | hemolysis at 1 h, 100 µM [1] [%] | CC50 at 48 h [2] [µM] | CC50 at 48 h [3] [µM] | CC50 at 48 h [4] [µM]
1 | O=c1cc(C#Cc2cccc(Cl)c2)c2ccc(N3CCC(NCCc4ccccc4)CC3)cc2o1 | 5.12 | 5.37 | 5.51 | 5.85 | 5.88 | 5.88 | – | – | – | – | – | – | < 10 | – | – | –
2 | NS(=O)(=O)OC[C@@H]1C[C@@H](n2ccc3c(N[C@@H]4CCc5ccccc54)ncnc32)C[C@@H]1O | – | – | – | – | – | – | – | – | – | – | – | – | 5.8 | 9.01 | 6.17 | 4.79
3 | O=c1cc(-c2ccc(Oc3ccccc3)cc2)c2ccc(N3CCC(NCCc4ccccc4)CC3)cc2o1 | 5.49 | 5.21 | 5.42 | 5.90 | 5.82 | 5.55 | – | – | – | – | – | – | – | – | – | –
4 | Clc1ccc(CCNC2CCN(Cc3ccccc3)CC2)c(Cl)c1 | 5.03 | 4.98 | 5.26 | 5.00 | 5.26 | 4.91 | – | – | – | – | – | – | – | – | – | –
5 | CC(C)C[C@H](NC(=O)[C@H](Cc1ccccc1)NC(=O)c1cnccn1)B(O)O [BORTEZOMIB] | – | – | – | – | – | – | – | – | – | – | – | – | – | 0.398 | 0.016 | 0.018
6 | O=c1cc(C#CC2(O)CCCCC2)c2ccc(N3CCC(NCCc4ccccc4)CC3)cc2o1 | 5.36 | 5.55 | 5.61 | 5.77 | 5.58 | 5.70 | – | – | – | – | – | – | – | – | – | –
7 | O=c1cc(C#CC2CCCCC2)c2ccc(N3CCC(NCCc4ccccc4)CC3)cc2o1 | 5.38 | 5.55 | 5.52 | 5.95 | 5.93 | 5.39 | – | – | – | – | – | – | – | – | – | –

The next lines start with results.

Row | pIC50 (SK-OV-3) | pIC50 (HCT-116) | pIC50 (A549) | pIC50 (AGS) | pIC50 (K562) | pIC50 (BXPC-3) | inhibition [5] | inhibition [6] | inhibition [7] | inhibition [8] | inhibition [9] | inhibition [10] | Compound | hemolysis at 1 h, 100 µM [1] [%] | CC50 at 48 h [2] [µM] | CC50 at 48 h [3] [µM] | CC50 at 48 h [4] [µM]
8 | 5.11 | 5.57 | 5.47 | 5.78 | 5.48 | 5.36 | – | – | – | – | – | – | O=c1cc(C#Cc2cccnc2)c2ccc(N3CCC(NCCc4ccccc4)CC3)cc2o1 | < 10 | – | – | –
9 | 5.19 | 5.24 | 5.42 | 5.72 | 5.49 | 5.07 | – | – | – | – | – | – | Cc1ccc(-c2cc(=O)oc3cc(N4CCC(NCCc5ccccc5)CC4)ccc23)cc1C | – | – | – | –
10 | < 4.52 | < 4.52 | < 4.52 | < 4.52 | < 4.52 | < 4.52 | – | – | – | – | – | – | O=c1cc(-c2c[nH]nn2)c2ccc(N3CCC(NCCc4ccccc4)CC3)cc2o1 | – | – | – | –
11 | < 4.52 | < 4.52 | < 4.52 | < 4.52 | < 4.52 | < 4.52 | inactive | inactive | inactive | inactive | inactive | inactive | O=c1cc(-c2cnc(O)nc2O)c2ccc(N3CCC(NCCc4ccccc4)CC3)cc2o1 | – | – | – | –
12 | 5.23 | 5.22 | 5.51 | 5.86 | 5.48 | 5.12 | – | – | – | – | – | – | Cc1cc(-c2cc(=O)oc3cc(N4CCC(NCCc5ccccc5)CC4)ccc23)ccc1C(F)(F)F | – | – | – | –
